# Measurements as given in ChEMBL document CHEMBL1139837, “Synthesis and transfection efficiencies of new lipophilic polyamines” (J Med Chem, 2007).
# The source made the active and inactive calls.
# Tests used:
# CHO [1] = assay: Survival of CHO cells after 48 hrs upto 6.4 uM; type: functional, Cricetulus griseus
# Outline: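 CHO cells grown at 37 °C, 5% CO2, in RPMI with 10% fetal calf serum, 2 mM glutamine, penicillin/streptomycin and 2 mM aminoguanidine. Viability was checked by trypan blue before each run. Cells were plated at 2e3 cells/mL in 96-well plates and dosed after overnight incubation. DMSO was kept below 40 µM. Growth after 48 h was read as MTT formazan absorbance at 540 nm.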
# CHO-K1 [2] = assay: Transfection efficiency in eGFP encoding DNA transfected CHOK1 cells after 24 hrs at 5 ug/mL; type: functional, Cricetulus griseus
# Outline: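 Subconfluent (~50%) CHO-K1 cells were exposed 4 h at 37 °C in F12K to 1 µg/mL eGFP plasmid complexed with lipid (0.5, 2.5 or 5 µg/mL). Medium was then replaced with growth medium for 24 h. Trypsinized cells were scored by FACS. The gate was set above the no-plasmid/no-lipid threshold (5.5), giving % GFP-positive cells; mean ± SD.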
# CHO-K1 [3] = assay: Increase in uptake of DNA in CHOK1 cells after 4 hrs; type: functional, cell-based; conditions: Cricetulus griseus
# Outline: (§1)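 Confluent CHO-K1 cells, rinsed, were incubated 4 h at 37 °C in serum-free F12K with 1 µg/mL Alexa Fluor-488-labeled DNA complexed with cationic lipid at 0.5, 2.5 or 5 µg/mL. Cells were washed with PBS, trypsinized, washed with ice-cold PBS/1% BSA to remove surface signal, then assayed by flow cytometry for internalized fluorescence. Gated percent positive cells were set against DNA-only cells; mean ± SD.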
# CHO-K1 [4] = assay: Increase in uptake of DNA in CHOK1 cells after 4 hrs at 5 ug/mL; type: functional, cell-based; conditions: Cricetulus griseus; outline: as §1
# [5] = Inhibition of [14C]spermine uptake into polyamine transporter in CHOK1 cells; type: cell-based; conditions: Cricetulus griseus, CHO-K1
# Outline: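 Subconfluent CHO-K1 cells were rinsed three times in F12K and dosed with varying compound concentrations. They were incubated 20 min with 1 µM [14C]spermine (31 Ci/mol) in serum-free medium, rinsed (including 1 mM spermine washes), and lysed in 0.5 M NaOH for 1 h at 37 °C. Lysates were neutralized and scintillation-counted to give an IC50.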
# CHO [6] = assay: Cytotoxicity against CHO cells after 24 hrs at 0.5 uM; type: cell-based, Cricetulus griseus; conditions: chinese hamster
Compound,Survival (CHO [1]),Activity (CHO-K1 [2]),Activity (CHO-K1 [3]),Activity (CHO-K1 [4]),IC50 [5],Activity (CHO [6])
CCCCCCCC/C=C/CCCCCCCCOc1ccc(CNCCCCCCCCN)cc1OCCCCCCCC/C=C/CCCCCCCC,>=90%,23%,Dose-dependent effect,–,–,–
CCCCCCCC/C=C/CCCCCCCCOc1ccc(C(=O)NCCCCNCCCCN)cc1OCCCCCCCC/C=C/CCCCCCCC,>=90%,40%,Dose-dependent effect,–,–,–
CCCCCCCC/C=C/CCCCCCCCOc1ccc(CNCCCCN)cc1OCCCCCCCC/C=C/CCCCCCCC,>=90%,38%,Dose-dependent effect,Active,–,–
CCCCCCCC/C=C/CCCCCCCCOc1ccc(CNCCCCNCCCCNCCCCN)cc1OCCCCCCCC/C=C/CCCCCCCC,>=90%,67%,Dose-dependent effect,Active,10 µM,–
CCCCCCCC/C=C/CCCCCCCCOc1ccc(CNCCCCNCCCCN)cc1OCCCCCCCC/C=C/CCCCCCCC,>=90%,49%,Dose-dependent effect,Active,–,–
CCCCCCCC/C=C/CCCCCCCCOc1ccc(CNCCOCCOCCN)cc1OCCCCCCCC/C=C/CCCCCCCC,>=90%,25%,Dose-dependent effect,–,–,–
CCCCCCCC/C=C/CCCCCCCCOc1ccc(C(=O)NCCCCNCCCCNCCCCN)cc1OCCCCCCCC/C=C/CCCCCCCC,–,–,Dose-dependent effect,–,–,95%
